Reference: ChEMBL document CHEMBL1148262, “Stability studies of C-4',6' acetal benzylmaltosides synthesized as inhibitors of smooth muscle cell proliferation” (Bioorg Med Chem Lett, 2004)

Tests used:
[1] = test system: HASMC; experiment: Concentration inducing 50% inhibition of Human aortic smooth muscle cell (HASMC) proliferation; format: functional, cell-based
Procedure, shortened: (§1)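 HASMC or HAEC from passage 3–6, grown to 70–80% confluence in 24-well plates, then held 24–48 h without serum or growth factors to make them quiescent. Restimulated with serum or growth factor for 24 h with 0.5 µCi/mL ³H-thymidine. Compounds were added from 50% ethanol stock at 1–100 µM. TCA-precipitable counts were measured in triplicate, as percent of stimulated control, and IC50 was derived.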

[2] = Stability of compound determined in medium mimicking stomach as percent remaining at 18-20 hr at a pH of 1; format: ADME; conditions: pH 1
[3] = Half-life of compound at a pH of 1.9 was determined; format: ADME; conditions: pH 1.9
[4] = Half-life of compound at a pH of 1.4 was determined; format: ADME; conditions: pH 1.4
[5] = Half-life of compound at a pH of 2.5 was determined; format: ADME; conditions: pH 2.5
[6] = Half-life of compound at a pH of 4.5 was determined; format: ADME; conditions: pH 4.5
[7] = Half-life of compound at a pH of 3.5 was determined; format: ADME; conditions: pH 3.5
[8] = Half-life of compound at a pH of 4 was determined; format: ADME; conditions: pH 4
[9] = Half-life of compound at a pH of 1 was determined; format: ADME; conditions: pH 1
[10] = Half-life of compound at a pH of 3 was determined; format: ADME; conditions: pH 3
[11] = Concentration inducing 50% inhibition of human aortic endothelial cell (HAEC) proliferation; format: functional, cell-based; procedure, shortened: as §1
[12] = Percent degradation of compound at a pH of 1 over a 18 hr period; format: ADME; conditions: pH 1; read-out: Degradation
[13] = test system: Rattus norvegicus; experiment: In vivo percent reduction in intimal thickening rat balloon injury model at a dose of 100 mg/kg; Range is 18-39 %; format: functional

Remaining [2] [%]	half-life [3] [h]	half-life [4] [h]	half-life [5] [h]	half-life [6] [h]	half-life [7] [h]	half-life [8] [h]	half-life [9] [h]	half-life [10] [h]	degraded at 18 h [12] [%]	SMILES	IC50 [1] [µM]	IC50 [11] [µM]	Reduction [13] [%]
94	> 20	> 20	> 20	> 20	> 20	> 20	> 20	> 20	–	CC(=O)Nc1cc(CO[C@@H]2O[C@@H](COC(=O)c3ccccc3)[C@H](O[C@H]3OC4CO[C@@H](Cc5ccccc5)OC4[C@H](O)[C@@H]3O)[C@H](O)[C@@H]2O)ccc1Cl (stereo not given in full)	0.035	–	–
68	> 20	> 20	> 20	> 20	> 20	> 20	> 20	> 20	32	CC(=O)Nc1cc(CO[C@@H]2O[C@@H](COC(=O)c3ccccc3)[C@H](O[C@H]3OC4CO[C@@H](C)OC4[C@H](O)[C@@H]3O)[C@H](O)[C@@H]2O)ccc1Cl (stereo not given in full)	0.103	0.257	–
53	> 20	> 20	> 20	> 20	> 20	> 20	> 20	> 20	–	CC(=O)Nc1cc(CO[C@@H]2O[C@@H](COC(=O)c3ccccc3)[C@H](O[C@H]3OC4CO[C@@H](C(C)C)OC4[C@H](O)[C@@H]3O)[C@H](O)[C@@H]2O)ccc1Cl (stereo not given in full)	0.003	–	–
52	> 20	> 20	> 20	> 20	> 20	> 20	> 20	> 20	–	CC[C@@H]1OCC2O[C@H](O[C@@H]3[C@H](O)[C@H](O)[C@H](OCc4ccc(Cl)c(NC(C)=O)c4)O[C@H]3COC(=O)c3ccccc3)[C@@H](O)[C@@H](O)C2O1 (stereo not given in full)	0.037	0.235	–
–	–	–	–	–	–	–	–	–	–	CC(=O)Nc1cc(CO[C@@H]2O[C@@H](COC(=O)c3ccccc3)[C@H](O[C@H]3OC4CO[C@@H](c5ccc([N+](=O)[O-])cc5)OC4[C@H](O)[C@@H]3O)[C@H](O)[C@@H]2O)ccc1Cl (stereo not given in full)	0.003	0.368	–
97	> 20	> 20	> 20	> 20	> 20	> 20	> 20	> 20	–	CC(=O)Nc1cc(CO[C@@H]2O[C@@H](COC(=O)c3ccccc3)[C@H](O[C@H]3OC4CO[C@@H](c5ccncc5)OC4[C@H](O)[C@@H]3O)[C@H](O)[C@@H]2O)ccc1Cl (stereo not given in full)	0.003	–	–
–	–	–	–	–	–	–	–	–	–	CC(=O)Nc1cc(CO[C@@H]2O[C@@H](COC(=O)c3ccccc3)[C@H](O[C@H]3O[C@@H](CO)[C@@H](O)[C@H](O)[C@@H]3O)[C@H](O)[C@@H]2O)ccc1Cl	34.9	–	–
0	13.3	4	> 20	> 20	> 20	> 20	1.7	> 20	–	CC(=O)Nc1cc(CO[C@@H]2O[C@@H](COC(=O)c3ccccc3)[C@H](O[C@H]3OC4CO[C@@H](c5ccc(Cl)cc5)OC4[C@H](O)[C@@H]3O)[C@H](O)[C@@H]2O)ccc1Cl (stereo not given in full)	0.023	0.324	–
0	4.2	2.3	13	> 20	> 20	> 20	1.9	> 20	100	CC(=O)Nc1cc(CO[C@@H]2O[C@@H](COC(=O)c3ccccc3)[C@H](O[C@H]3OC4CO[C@@H](c5ccccc5)OC4[C@H](O)[C@@H]3O)[C@H](O)[C@@H]2O)ccc1Cl (stereo not given in full)	0.02	0.923	39
